The results in this text go back to ChEMBL document CHEMBL1221214, “Cytosporone B is an agonist for nuclear orphan receptor Nur77” (Nat Chem Biol, 2008).

The target of test [1] is T1, Nuclear receptor subfamily 4immunitygroup A member 1 (Homo sapiens, UniProt P22736). The test is described as follows: Binding affinity to GST-tagged nuclear orphan receptor Nur77 at 25 degC by fluorescence quenching analysis. A digest of the protocol: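 GST-Nur77 intrinsic fluorescence (emission maximum 336 nm) monitored while increasing Csn-B amounts were added; inner-filter contribution estimated with GST alone and subtracted to give corrected quenching curves.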

Test [2] deals with BGC-823. The test is described as follows: Induction of mitochondria translocation of Nur77 from nucleus in human BGC823 cells transfected with GFP-Nur77 pretreated with 1 ng/ml leptomycin B at 5 ug/ml after 12 hrs using […] by confocal microscope. It is filed as functional, cell-based.
The test system of test [3] is Staphylococcus aureus. The test is described as follows: Antimicrobial activity against Staphylococcus aureus. The test is classed as functional, organism-based.
Test [4] concerns the target T1, Nuclear receptor subfamily 4immunitygroup A member 1. The test is described as follows: Binding affinity to nuclear orphan receptor Nur77 assessed as conformational change in receptor by CD spectroscopic.
Test [5] concerns Saccharomyces cerevisiae. The test is described as follows: Antimicrobial activity against Saccharomyces cerevisiae. It is filed as functional, organism-based.
In test [6] the test system is Mycobacterium tuberculosis. The test is described as follows: Antimicrobial activity against Mycobacterium tuberculosis. The test is classed as functional, organism-based.
Test [7] addresses Nuclear receptor subfamily 4immunitygroup A member 1 (Homo sapiens, UniProt P22736, Y453A). The test is described as follows: Binding affinity to Nur77 Y453A mutant expressed in human BGC823 cells. The test is classed as cell-based, BGC-823.

Values after ≈ are worked out from the molar mass of the structure shown. Active and inactive are the calls of the source. No cut-off for these calls is given here.

T1 sequence (P22736 whole entry): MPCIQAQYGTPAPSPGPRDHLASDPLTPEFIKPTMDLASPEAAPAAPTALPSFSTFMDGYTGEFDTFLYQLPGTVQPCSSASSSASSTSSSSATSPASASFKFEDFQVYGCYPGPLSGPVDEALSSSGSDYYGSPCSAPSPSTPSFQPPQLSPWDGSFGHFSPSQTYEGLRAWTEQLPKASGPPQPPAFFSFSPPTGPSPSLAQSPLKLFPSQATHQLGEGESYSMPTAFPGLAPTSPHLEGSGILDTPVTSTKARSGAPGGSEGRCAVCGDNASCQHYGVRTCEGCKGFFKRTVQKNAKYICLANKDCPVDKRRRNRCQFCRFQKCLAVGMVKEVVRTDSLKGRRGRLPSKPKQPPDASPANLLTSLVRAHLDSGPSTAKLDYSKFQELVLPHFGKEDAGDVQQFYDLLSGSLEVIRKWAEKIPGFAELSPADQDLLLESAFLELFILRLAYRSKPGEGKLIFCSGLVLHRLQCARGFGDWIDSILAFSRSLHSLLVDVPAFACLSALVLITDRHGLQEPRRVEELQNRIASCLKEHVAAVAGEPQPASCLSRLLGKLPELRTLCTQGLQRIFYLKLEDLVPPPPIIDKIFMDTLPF
Chain of Nuclear receptor subfamily 4immunitygroup A member 1 (Homo sapiens, UniProt P22736, Y453A) (P22736 whole entry Y453A): as the sequence (P22736 whole entry) above, with Y453A counted along it

On to `CCCCCCCC1OC(=O)Cc2cc(O)cc(O)c21` (configuration not stated) [CYTOSPORONE C], for which the result in test [1], in test [2] and in test [4] was inactive. The results for the IC50 in test [3], in test [5] and in test [6] were 50 mg/L (≈ 180 µM), 12.5 mg/L (≈ 44.9 µM) and 62.5 mg/L (≈ 225 µM), respectively.

As for `CC1=C(/C=C/C(C)=C\C=C\C(C)=C\C(=O)O)C(C)(C)CCC1` [ALITRETINOIN], the Kd in test [7] was 0.81 µM.
